From article PMC5672994 (Molecular Imaging, 2017)

Experiments:
Lipophilicity = format: physicochemical; settings: shake-flask
PSMA(+) LNCaP tumors = assay: Small-animal PET imaging in mice bearing subcutaneous LNCaP tumors; format: in vivo; settings: for peak (maximum) kidney uptake / time of peak kidney uptake postadministration: dynamic PET kidney TAC; for absolute tumor uptake, fold lower in comparison to ^68Ga-1 / specificity of tumor accumulation: PET; for specificity of tumor accumulation: PSMA(+) LNCaP tumors, blocking with PMPA 20 nmol/mouse; for peak tumor uptake: subcutaneous LNCaP tumor, iv
Summary of the method: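 Athymic Balb/c nude mice carried LNCaP xenografts (5.0 million cells sc, right shoulder, in Matrigel 1:1), imaged at ~200-300 mg. Dosing was by iv tail vein in PBS pH7.4: static 15.4-18.7 MBq (~0.56-0.68 nmol), dynamic ~28 MBq. Mice were under isoflurane. Dynamic scans ran 3500 s; static scans at 0.5, 1, 2 and 3 h. Decay-corrected VOI %ID/g was taken. Blocking used coinjected PMPA 20 nmol/mouse (n = 3).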

Metabolism in vivo = settings: mice, 15 minutes after injection, HPLC
Summary of the method: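 Mice (n = 2/group) received 7.3-11.1 MBq (0.3-0.4 nmol) of ⁶⁸Ga-radiotracer in PBS by tail-vein injection and were killed at 15 min. Heparinized blood was spun at 1700 g for 5 min. Plasma was ultrafiltered (30 kDa cutoff, 9660 g, 10 min). Filtrate and protein fractions were gamma-counted, and filtrate aliquots were analysed by RP-HPLC for metabolites.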

[1] = Stability of formulated radiotracer in saline or PBS; format: physicochemical; settings: incubation in saline or PBS at 37°C for over 4 hours

LogD (n-octanol: PBS pH7.4) (Lipophilicity) | time of peak tumor uptake postadministration (PSMA(+) LNCaP tumors; dynamic PET, LNCaP tumor) [min] | absolute tumor uptake after 3 hours postadministration (PSMA(+) LNCaP tumors; static PET, LNCaP tumor) | Compound | peak (maximum) kidney uptake (PSMA(+) LNCaP tumors) | time of peak kidney uptake postadministration (PSMA(+) LNCaP tumors) [s] | tumor-associated radioactivity after 3500 seconds (PSMA(+) LNCaP tumors; dynamic PET, LNCaP tumor) [%ID/g] | radiotracer intact in soluble fraction of the blood pool (Metabolism in vivo) [%] | absolute tumor uptake, fold lower in comparison to ^68Ga-1 (PSMA(+) LNCaP tumors; LNCaP tumor) [fold] | specificity of tumor accumulation (PSMA(+) LNCaP tumors) | peak tumor uptake (PSMA(+) LNCaP tumors; dynamic PET) | stability with respect to changes in RCP [1] | tumor-associated activity retained for up to 3 hours (PSMA(+) LNCaP tumors; static PET, LNCaP tumor)
−4.06 ± 0.10 | – | – | O=C([O-])CN(CCN(CC(=O)[O-])Cc1cc(CCC(=O)NCCCCCC(=O)NCCCC[C@H](NC(=O)N[C@@H](CCC(=O)O)C(=O)O)C(=O)O)ccc1[O-])Cc1cc(CCC(=O)O)ccc1[O-].[68Ga+3].[OH3+] [^68Ga-1, ^68Ga-HBED-CC-PSMA, reference compound] | around 30 %ID/g | ~500 | > 8.0 | – | – | – | – | – | –
−3.24 ± 0.05 | 5 to 10 | 0.8-1.2 %ID/g | ^68Ga-DFO-Nsucc-PSMA [^68Ga-4] | – | – | – | 100 | ~10 | specific accumulation | 3-4 %ID/g | stable | –

Compound | LogD (n-octanol: PBS pH7.4) (Lipophilicity) | time of peak tumor uptake postadministration (PSMA(+) LNCaP tumors; dynamic PET, LNCaP tumor) [min] | absolute tumor uptake after 3 hours postadministration (PSMA(+) LNCaP tumors; static PET, LNCaP tumor) | peak (maximum) kidney uptake (PSMA(+) LNCaP tumors) | time of peak kidney uptake postadministration (PSMA(+) LNCaP tumors) [s] | tumor-associated radioactivity after 3500 seconds (PSMA(+) LNCaP tumors; dynamic PET, LNCaP tumor) [%ID/g] | radiotracer intact in soluble fraction of the blood pool (Metabolism in vivo) [%] | absolute tumor uptake, fold lower in comparison to ^68Ga-1 (PSMA(+) LNCaP tumors; LNCaP tumor) [fold] | specificity of tumor accumulation (PSMA(+) LNCaP tumors) | peak tumor uptake (PSMA(+) LNCaP tumors; dynamic PET) | stability with respect to changes in RCP [1] | tumor-associated activity retained for up to 3 hours (PSMA(+) LNCaP tumors; static PET, LNCaP tumor)
^68Ga-DFO-pNCS-Bn-PSMA [^68Ga-7] | −2.60 ± 0.02 | – | – | ~50 %ID/g | ~1400 | 2.90 ± 0.46 | 100 | ~2.5 | specific accumulation | 3.5-4.0 %ID/g | stable | 2.5-3.5 %ID/g
